Experimental data from ChEMBL document CHEMBL1131139, “Synthesis and antibacterial activity of ketolides (6-O-methyl-3-oxoerythromycin derivatives): a new class of antibacterials highly potent against macrolide-resistant and -susceptible respiratory pathogens” (1998).
Values after ≈ are worked out from the molar mass of the structure shown.

How the values were obtained:
Type in all cases: functional
[1] = test system: Staphylococcus epidermidis; assay: In vitro inhibitory activity against Staphylococcus epidermidis (EryRi 012GO11i)
Summary of the method: (§1)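 Two-fold agar dilution on Mueller-Hinton agar (pH 7.4). Inoculum from overnight plate cultures suspended in Mueller-Hinton broth, adjusted to 10^9 CFU/mL, diluted 1:200 and spotted by multipoint inoculator at about 10^4 CFU/spot. Plates incubated 37 °C for 20 h. MIC taken as lowest concentration with no visible growth.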

Streptococcus pneumoniae [2] = assay: In vitro inhibitory activity against Streptococcus pneumoniae (032UC1); summary of the method: as §1
Streptococcus pyogenes = assay: In vitro inhibitory activity against Streptococcus pyogenes (02A1UC1); summary of the method: as §1
Staphylococcus aureus [3] = assay: In vitro inhibitory activity against Staphylococcus aureus (EryRc 011CB20); summary of the method: as §1
Haemophilus influenzae [4] = assay: In vitro inhibitory activity against Haemophilus influenzae (351CB12); summary of the method: as §1
Escherichia coli = assay: In vitro inhibitory activity against Escherichia coli (250 UC5); summary of the method: as §1
Streptococcus pneumoniae [5] = assay: In vitro inhibitory activity against Streptococcus pneumoniae (EryRc 030SJ1); summary of the method: as §1
Haemophilus influenzae [6] = assay: In vitro inhibitory activity against Haemophilus influenzae (351HT3); summary of the method: as §1
Streptococcus pneumoniae [7] = assay: In vitro inhibitory activity against Streptococcus pneumoniae (EryRi 030SJ5i); summary of the method: as §1
Staphylococcus aureus [8] = assay: In vitro inhibitory activity against Staphylococcus aureus (EryRi 011GO25i); summary of the method: as §1
Staphylococcus aureus [9] = assay: In vitro inhibitory activity against Staphylococcus aureus (011UC4); summary of the method: as §1

| Compound | MIC [1] | MIC (Streptococcus pneumoniae [2]) | MIC (Streptococcus pyogenes) | MIC (Staphylococcus aureus [3]) | MIC (Haemophilus influenzae [4]) | MIC (Escherichia coli) | MIC (Streptococcus pneumoniae [5]) | MIC (Haemophilus influenzae [6]) | MIC (Streptococcus pneumoniae [7]) | MIC (Staphylococcus aureus [8]) | MIC (Staphylococcus aureus [9]) |
| --- | --- | --- | --- | --- | --- | --- | --- | --- | --- | --- | --- |
| CC[C@H]1OC(=O)[C@H](C)C(=O)[C@H](C)[C@@H](O[C@@H]2O[C@H](C)C[C@H](N(C)C)[C@H]2O)[C@](C)(OC)C[C@@H](C)/C(=N\OCCN2CCOCC2)[C@H](C)[C@@H](O)[C@]1(C)O | 2.5 µg/mL (≈ 3.49 µM) | 40 µg/mL (≈ 55.9 µM) | 0.15 µg/mL (≈ 0.21 µM) | 40 µg/mL (≈ 55.9 µM) | 40 µg/mL (≈ 55.9 µM) | 40 µg/mL (≈ 55.9 µM) | 5 µg/mL (≈ 6.98 µM) | 40 µg/mL (≈ 55.9 µM) | 20 µg/mL (≈ 27.9 µM) | 10 µg/mL (≈ 14 µM) | 1.2 µg/mL (≈ 1.68 µM) |
| CC[C@H]1OC(=O)[C@H](C)[C@@H](O[C@H]2C[C@@](C)(OC)[C@@H](O)[C@H](C)O2)[C@H](C)[C@@H](O[C@@H]2O[C@H](C)C[C@H](N(C)C)[C@H]2O)[C@](C)(OC)C[C@@H](C)C(=O)[C@H](C)[C@H]2N(CCCCc3ccccc3)C(=O)O[C@]12C | 40 µg/mL (≈ 44.2 µM) | 0.02 µg/mL (≈ 0.0221 µM) | 0.04 µg/mL (≈ 0.0442 µM) | 20 µg/mL (≈ 22.1 µM) | 2.5 µg/mL (≈ 2.76 µM) | 40 µg/mL (≈ 44.2 µM) | 10 µg/mL (≈ 11 µM) | 2.5 µg/mL (≈ 2.76 µM) | 1.2 µg/mL (≈ 1.33 µM) | 20 µg/mL (≈ 22.1 µM) | 0.3 µg/mL (≈ 0.331 µM) |
| CC[C@H]1OC(=O)[C@H](C)[C@@]2(O)O[C@@](C)(C[C@@H](C)/C(=N\OCOCCOC)[C@H](C)[C@@H](O)[C@]1(C)O)[C@H](O[C@@H]1O[C@H](C)C[C@H](N(C)C)[C@H]1O)[C@H]2C | 40 µg/mL (≈ 59.1 µM) | 40 µg/mL (≈ 59.1 µM) | 40 µg/mL (≈ 59.1 µM) | 40 µg/mL (≈ 59.1 µM) | 40 µg/mL (≈ 59.1 µM) | 40 µg/mL (≈ 59.1 µM) | 40 µg/mL (≈ 59.1 µM) | 40 µg/mL (≈ 59.1 µM) | 40 µg/mL (≈ 59.1 µM) | 40 µg/mL (≈ 59.1 µM) | 40 µg/mL (≈ 59.1 µM) |

Molecules with a lower MIC [1], results first:

| MIC [1] | MIC (Streptococcus pneumoniae [2]) | MIC (Streptococcus pyogenes) | MIC (Staphylococcus aureus [3]) | MIC (Haemophilus influenzae [4]) | MIC (Escherichia coli) | MIC (Streptococcus pneumoniae [5]) | MIC (Haemophilus influenzae [6]) | MIC (Streptococcus pneumoniae [7]) | MIC (Staphylococcus aureus [8]) | MIC (Staphylococcus aureus [9]) | Compound |
| --- | --- | --- | --- | --- | --- | --- | --- | --- | --- | --- | --- |
| 1.2 µg/mL (≈ 1.59 µM) | 0.3 µg/mL (≈ 0.398 µM) | 0.04 µg/mL (≈ 0.0531 µM) | 40 µg/mL (≈ 53.1 µM) | 5 µg/mL (≈ 6.63 µM) | 40 µg/mL (≈ 53.1 µM) | 40 µg/mL (≈ 53.1 µM) | 5 µg/mL (≈ 6.63 µM) | 20 µg/mL (≈ 26.5 µM) | 2.5 µg/mL (≈ 3.32 µM) | 0.3 µg/mL (≈ 0.398 µM) | CC[C@H]1OC(=O)[C@H](C)C(=O)[C@H](C)[C@@H](O[C@@H]2O[C@H](C)C[C@H](N(C)C)[C@H]2O)[C@](C)(OC)C[C@@H](C)/C(=N\OCCNCCCn2ccnc2)[C@H](C)[C@@H](O)[C@]1(C)O |
| 0.6 µg/mL (≈ 0.875 µM) | 0.08 µg/mL (≈ 0.117 µM) | 0.04 µg/mL (≈ 0.0583 µM) | 40 µg/mL (≈ 58.3 µM) | 0.6 µg/mL (≈ 0.875 µM) | 40 µg/mL (≈ 58.3 µM) | 0.3 µg/mL (≈ 0.437 µM) | 2.5 µg/mL (≈ 3.64 µM) | 0.3 µg/mL (≈ 0.437 µM) | 2.5 µg/mL (≈ 3.64 µM) | 0.15 µg/mL (≈ 0.219 µM) | CC[C@H]1OC(=O)[C@H](C)C(=O)[C@H](C)[C@@H](O[C@@H]2O[C@H](C)C[C@H](N(C)C)[C@H]2O)[C@](C)(OC)C[C@@H](C)/C(=N\O[C@@H]2CCCNC2)[C@H](C)[C@@H](O)[C@]1(C)O |
| 0.3 µg/mL (≈ 0.47 µM) | 0.02 µg/mL (≈ 0.0314 µM) | 0.08 µg/mL (≈ 0.125 µM) | 40 µg/mL (≈ 62.7 µM) | 5 µg/mL (≈ 7.84 µM) | 40 µg/mL (≈ 62.7 µM) | 40 µg/mL (≈ 62.7 µM) | 5 µg/mL (≈ 7.84 µM) | 40 µg/mL (≈ 62.7 µM) | 0.6 µg/mL (≈ 0.941 µM) | 0.3 µg/mL (≈ 0.47 µM) | CC[C@H]1OC(=O)[C@H](C)C(=O)[C@H](C)[C@@H](O[C@@H]2O[C@H](C)C[C@H](N(C)C)[C@H]2O)[C@](C)(OC)C[C@@H](C)C2=NCCN3C(=O)O[C@@]1(C)[C@H]3[C@H]2C |
| 0.08 µg/mL (≈ 0.0968 µM) | 0.02 µg/mL (≈ 0.0242 µM) | 0.02 µg/mL (≈ 0.0242 µM) | 40 µg/mL (≈ 48.4 µM) | 2.5 µg/mL (≈ 3.03 µM) | 40 µg/mL (≈ 48.4 µM) | 20 µg/mL (≈ 24.2 µM) | 2.5 µg/mL (≈ 3.03 µM) | 0.08 µg/mL (≈ 0.0968 µM) | 0.3 µg/mL (≈ 0.363 µM) | 0.08 µg/mL (≈ 0.0968 µM) | CC[C@H]1OC(=O)[C@H](C)C(=O)[C@H](C)[C@@H](O[C@@H]2O[C@H](C)C[C@H](N(C)C)[C@H]2O)[C@](C)(OC)C[C@@H](C)C(=O)[C@H](C)[C@H]2N(CCCCc3ccnc4c(OC)cccc34)C(=O)O[C@]12C |
